The subject of test [1] is Lacticaseibacillus casei. Description: Fold increase in resistance, ratio of IC50 for chlorguanide triazine-resistant Lactobacillus casei ATCC 7469 to IC50 for sensitive Lactobacillus casei ATCC 7469. The class given is functional. A digest of the protocol:
(§1)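 Resistant substrains were made by serial transfer in rising concentrations of cycloguanil, and the most resistant isolate of each organism was used. Both strains were assayed turbidimetrically under identical conditions. FIR = IC50 of the resistant strain divided by IC50 of the sensitive parent.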

Test [2] has as its system Pediococcus. Description: Fold increase in resistance, ratio of IC50 for chlorguanide triazine-resistant Pediococcus cerevisiae ATCC 808 to IC50 for sensitive Pediococcus cerevisiae ATCC 808. Format: functional. The procedure, abridged:
as §1

Test [3] concerns Lacticaseibacillus casei. Description: Antibacterial activity against sensitive Lactobacillus casei ATCC 7469 assessed as reduction. Format: functional, organism-based. The procedure, abridged:
(§2)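 Folate-requiring strains grown in medium with folic acid, 0.002 µg/ml for S. faecium and 0.001 µg/ml for L. casei; P. cerevisiae given folinic acid, 0.001 µg/ml. Resistant substrains came from serial transfer in rising chlorguanide triazine, and the most resistant were used. Compounds tested up to 1000 µg/ml, or 100 µg/ml when supply was limited. Growth read as Klett turbidity; IC50 is the µM concentration giving 50% growth inhibition.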

Test [4] relates to Escherichia coli. Description: Antibacterial activity against sensitive Escherichia coli ATCC 10536 assessed as reduction in growth in presence of p-aminobenzoic acid. Format: functional, organism-based. The procedure, abridged:
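Reversal test. Drug inhibition was challenged with PABA in Sahyun et al. medium plus 0.6% acid-hydrolyzed casein. Growth read as turbidity on a Klett-Summerson colorimeter. Scored as reversal or nonreversal of the drug inhibition.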

Test [5] relates to Pediococcus. Description: Antibacterial activity against chlorguanide triazine-resistant Pediococcus cerevisiae ATCC 808 assessed as reduction in growth in presence of 0.001 ug/ml folinic acid. Format: functional. A digest of the protocol: as §2
The test system of test [6] is Pediococcus. Description: Antibacterial activity against sensitive Pediococcus cerevisiae ATCC 808 assessed as reduction in growth in presence of 0.001 ug/ml folinic acid. Format: functional. A digest of the protocol:
(§3)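 P. cerevisiae grown with folinic acid at 0.001 μg/ml in the earlier-described medium. Turbidity read on a Klett-Summerson colorimeter. IC50 is the micromolar concentration reducing growth to 50% of control. Top concentration was 1000 μg/ml, or 100 μg/ml when supply was limited.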

The nature of test [7]: Antibacterial activity against chlorguanide triazine-resistant Pediococcus cerevisiae ATCC 808 assessed as reduction in growth. The class given is functional. The procedure, abridged: as §2
Test [8] concerns Escherichia coli. Description: Antibacterial activity against sensitive Escherichia coli ATCC 10536 assessed as reduction in growth. The class given is functional, organism-based. A digest of the protocol: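 Growth inhibition in Sahyun et al. medium plus 0.6% acid-hydrolyzed casein. Growth read as turbidity on a Klett-Summerson photoelectric colorimeter. IC50 is the micromolar concentration giving 50% growth inhibition. Top concentration was 1000 μg/ml, or 100 μg/ml when compound was limited.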

Test [9] concerns Plasmodium berghei. Description: Antimalarial activity against Plasmodium berghei infected in sc dosed mouse assessed as active dose required to increase of 100% in mean survival time. The note with it: read-out: MED. Format: functional. The procedure, abridged: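 Mice received a standard blood-induced P. berghei inoculum and were then treated with one subcutaneous dose of compound suspended in peanut oil. The minimum active dose is the lowest dose that raised mean survival time by 100%.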

The subject of test [10] is Enterococcus faecium. The test is described as follows: Antibacterial activity against chlorguanide triazine-resistant Streptococcus faecium ATCC 8043 assessed as reduction in growth in presence of 0.002 ug/ml folic acid. Format: functional, organism-based. The procedure, abridged:
as §2

Test [11] has as its system Plasmodium berghei. The test is described as follows: Antimalarial activity against Plasmodium berghei infected in sc dosed mouse assessed as dose required to survivors for period of 60 days. Format: functional. A digest of the protocol: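 Mice infected with a blood-induced P. berghei inoculum were given one subcutaneous dose in peanut oil. Survivors at 60 days counted as cured. The minimum curative dose is the lowest dose that cured any mouse.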

Test [12] concerns Enterococcus faecium. Description: Antibacterial activity against chlorguanide triazine-resistant Streptococcus faecium ATCC 8043 assessed as reduction in growth. The class given is functional, organism-based. A digest of the protocol:
as §2

A short description of test [13]: Antibacterial activity against sensitive Pediococcus cerevisiae ATCC 808 assessed as reduction. The class given is functional. The procedure, abridged:
as §3

The subject of test [14] is Lacticaseibacillus casei. The test is described as follows: Antibacterial activity against chlorguanide triazine-resistant Lactobacillus casei ATCC 7469 assessed as reduction in growth. Format: functional, organism-based. A digest of the protocol:
as §2

Test [15] deals with Lacticaseibacillus casei. The test is described as follows: Antibacterial activity against chlorguanide triazine-resistant Lactobacillus casei ATCC 7469 assessed as reduction in growth in presence of 0.001 ug/ml folic acid. Format: functional, organism-based. A digest of the protocol:
as §2

For test [16], the system named is Enterococcus faecium. Description: Antibacterial activity against sensitive Streptococcus faecium ATCC 8043 assessed as reduction in growth. Format: functional, organism-based. The procedure, abridged:
as §2

Test [17] has as its system Lacticaseibacillus casei. Description: Antibacterial activity against sensitive Lactobacillus casei ATCC 7469 assessed as reduction in growth in presence of 0.001 ug/ml folic acid. Format: functional, organism-based. A digest of the protocol: (§4)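 Folate-requiring strains in the medium of the earlier assay method. Folic acid was 0.002 μg/ml for S. faecium and 0.001 μg/ml for L. casei. Turbidity read on a Klett-Summerson colorimeter. IC50 is the micromolar concentration reducing growth to 50% of control. Top concentration was 1000 μg/ml, or 100 μg/ml if supply was limited.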

In test [18] the test system is Enterococcus faecium. The test is described as follows: Fold increase in resistance, ratio of IC50 for chlorguanide triazine-resistant Streptococcus faecium ATCC 8043 to IC50 for sensitive Streptococcus faecium ATCC 8043. Format: functional. A digest of the protocol:
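Resistant S. faecium substrain raised by serial transfer in increasing chlorguanide triazine. IC50 (µM, 50% growth inhibition by turbidity) was found for resistant and parent strains in folic acid (0.002 µg/ml) medium. Fold increase taken as IC50 resistant / IC50 sensitive.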

Test [19] concerns Enterococcus faecium. Description: Antibacterial activity against sensitive Streptococcus faecium ATCC 8043 assessed as reduction in growth in presence of 0.002 ug/ml folic acid. Format: functional, organism-based. A digest of the protocol: as §4

Activity calls are given as the source filed them. The calls are words filed in the database; no cut-off is given here. Bounds are passed on as bounds.

As to `Nc1nc(N)c2cc(S(=O)(=O)c3ccc4ccccc4c3)ccc2n1`, the “Ratio IC50” value is recorded as 0.23 in test [1], 25 in test [2] and 40 in [18]. Also, the IC50 (usually the midpoint of a concentration-inhibition curve) in test [3] is 40 nM; in [7], 50 nM; in test [8], less than 200 nM; in test [12], 80 nM; in [13], 2 nM; in test [14] it was 9 nM. Also, in [16], the IC50 came out at 2 nM. In addition, the inhibition result in test [4] is “Active”. For the same molecule, the inhibition entry in [5], in test [6], in [10], in test [15], in test [17] and in test [19] was “inactive” each time. Further, the minimal effective dose in test [9] is 0.63 mg/kg. The MCD in test [11] was 1.25 mg/kg.
With `Nc1nc(N)c2cc(Oc3cc(Cl)cc(Cl)c3)ccc2n1`, the “Ratio IC50” value in [1] was 0.16; in [2] it was 11.7; in [18], 144. Besides, the 50% inhibitory concentration (IC50) came out at 250 nM in [3]; 1400 nM in [7]; 2000 nM in test [8]; 1300 nM in test [12]; 120 nM in test [13]; 40 nM in test [14]. In addition, the IC50 in [16] worked out at 9 nM. In addition, in test [4], the inhibition entry is “Active”. Also, the inhibition result in [5], in test [6], in [10], in test [15], in test [17] and in test [19] was “inactive” throughout. Moreover, the minimal effective dose in [9] stood at 320 mg/kg. Besides, the MCD in [11] came out at 640 mg/kg.
As for `Nc1nc(N)c2cc(NCc3ccc(Cl)c(Cl)c3)ccc2n1`, the “Ratio IC50” value came out at 0.08 in [1], 3.5 in test [2] and 330 in test [18]. Further, the IC50 in test [3] is 400 nM; in test [7], 700 nM; in test [8], 33000 nM; in test [12] it was 2000 nM; in test [13], 200 nM; in test [14] it was 30 nM. In addition, the IC50 in [16] is 6 nM. Besides, the inhibition entry in test [4] is “Active”. Besides, the inhibition entry in test [5], in test [6], in [10], in test [15], in [17] and in test [19] was “inactive” each time. For the same molecule, the minimal effective dose in test [9] turned out to be 20 mg/kg. Also, the MCD in test [11] is 80 mg/kg.

These data come from ChEMBL document CHEMBL3272032, “Antifolate studies. Activities of 40 potential antimalarial compounds against sensitive and chlorguanide triazine resistant strains of folate-requiring bacteria and Escherichia coli” (J Med Chem, 1977).
